For 32 molecules, viability and Activity results are on record in ChEMBL document CHEMBL1139076, “Structural simplification of bioactive natural products with multicomponent synthesis: dihydropyridopyrazole analogues of podophyllotoxin” (2007).

For assay [1], the system named is HeLa. Put plainly: Cytotoxicity against human HeLa cells assessed as viability at 5 uM after 48 hrs by MTT method relative to control. In kind it is functional. The conditions noted are these: read-out: Activity. The gist of the method:
(§1)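 Cells treated 48 h with compound at final 5 µM. Viability was read as mitochondrial dehydrogenase activity by MTT and expressed as % of the 100% DMSO control. Values are mean ± s.d. from two experiments.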
(Formazan colour is commonly taken as a measure of viable cells.)

Assay [2] can be described thus: Cytotoxicity against human MCF7AZ cells assessed as viability at 5 uM after 48 hrs by MTT method relative to control. The conditions noted are these: MCF7/AZ, read-out: Activity. The assay is classed as functional. The gist of the method:
as §1

For assay [3], the system named is Jurkat. Put plainly: Cytotoxicity against human Jurkat cells assessed as viability at 5 uM after 48 hrs by MTT method relative to control. In kind it is functional. Particulars: read-out: Activity. The gist of the method:
as §1

Assay [4] has as its system Jurkat. Put plainly: Induction of apoptosis in human Jurkat cells at 5 uM by flow cytometric annexin-V/propidium iodide assay. The assay is classed as functional, cell-based. The conditions noted are these: TDE = time-dependent effect. The method, boiled down: (§2)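 Jurkat cells were treated for 12, 24, 36 or 48 h against a DMSO control. Apoptosis was scored by flow cytometry after annexin-V/propidium iodide staining.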
In general terms: Flow cytometry measures light scatter and fluorescence of single cells or particles in a stream.

Assay [5] has as its system Jurkat. Description: Induction of apoptosis in human Jurkat cells at 5 uM after 48 hrs by flow cytometric annexin-V/propidium iodide assay. The assay is classed as functional. The gist of the method: as §2
Assay [6] is described as follows: Cytotoxicity against human MCF7AZ cells assessed as viability at 50 uM after 48 hrs by MTT method relative to control. The assay is classed as functional. Particulars: MCF7/AZ, read-out: Activity. The method, boiled down:
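MCF7-AZ cells were exposed 48 h to compound at final 50 µM. Viability was read as mitochondrial dehydrogenase activity by MTT, relative to DMSO control.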

In assay [7] the test system is Jurkat. Description: Induction of apoptosis in human Jurkat cells at 50 uM by flow cytometric annexin-V/propidium iodide assay. In kind it is functional, cell-based. Particulars: TDE = time-dependent effect. The gist of the method:
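Human T-cell leukemia Jurkat cells were exposed to compound alongside a DMSO control and harvested after 12, 24, 36 and 48 hours. Apoptosis was read by flow cytometry after annexin-V and propidium iodide staining.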

The test system of assay [8] is Jurkat. Put plainly: Induction of apoptosis in human Jurkat cells at 50 uM after 48 hrs by flow cytometric annexin-V/propidium iodide assay. The assay is classed as functional. The method, boiled down:
as §2

Structures are written as SMILES.

Regarding `COc1cc(C2C3=C(COC3=O)Nc3[nH]nc(C)c32)cc([N+](=O)[O-])c1O` (stereo not given), the figures for the viability at 5 µM in assay [1], in assay [2] and in assay [3] were 78%, 89% and 90%, respectively.

With `C=C(C)[C@@H]1CC=C(C2C3=C(COC3=O)Nc3[nH]nc(C)c32)CC1` (stereo not given in full), the results for the viability at 5 µM in assay [1], in assay [2] and in assay [3] were 95%, 91% and 89%, respectively.

For the molecule `Cc1n[nH]c2c1C(c1ccc(Br)cc1)C1=C(COC1=O)N2` (stereo not given), the viability at 5 µM was determined as 62% in assay [1], 92% in assay [2] and 90% in assay [3].

Regarding `Cc1n[nH]c2c1C(c1cccs1)C1=C(COC1=O)N2` (stereo not given), the viability at 5 µM in assay [1] was 82%; in assay [2], 98%; in assay [3] it was 74%.

As to `Cc1n[nH]c2c1C(c1cccc(F)c1)C1=C(COC1=O)N2` (stereo not given), the viability at 5 µM was 99% in assay [1], 76% in assay [2] and 84% in assay [3].

On to `Cc1n[nH]c2c1C(c1ccc(Cl)c(Cl)c1)C1=C(COC1=O)N2` (stereo not given), for which the viability at 5 µM came out at 88% in assay [1], 56% in assay [2] and 71% in assay [3].

For `Cc1n[nH]c2c1C(c1cccc(Cl)c1)C1=C(COC1=O)N2` (stereo not given), the viability at 5 µM in assay [1] stood at 43%; in assay [2], 54%; in assay [3], 76%.

For the molecule `COc1ccc(C2C3=C(COC3=O)Nc3[nH]nc(C)c32)cc1OC` (stereo not given), the figures for the viability at 5 µM in assay [1], in assay [2] and in assay [3] were 73%, 95% and 88%, respectively.

For the molecule `Cc1n[nH]c2c1C(c1ccc(C3C4=C(COC4=O)Nc4[nH]nc(C)c43)cc1)C1=C(COC1=O)N2` (stereo not given), the viability at 5 µM in assay [1] was 56%; in assay [2] it was 99%; in assay [3], 96%.

Turning to `Cc1n[nH]c2c1C(c1c(C)nc3sccn13)C1=C(COC1=O)N2` (stereo not given), the viability at 5 µM was determined as 84% in assay [1], 100% in assay [2] and 85% in assay [3].

As to `Cc1n[nH]c2c1C(c1ccc(OC(F)(F)F)cc1)C1=C(COC1=O)N2` (stereo not given), the viability at 5 µM was found to be 97% in assay [1], 84% in assay [2] and 97% in assay [3].

`COc1cc(C2C3=C(COC3=O)Nc3[nH]nc(C)c32)cc(OC)c1OC` (stereo not given): the figures for the viability at 5 µM in assay [1], in assay [2] and in assay [3] were 50%, 58% and 47%, respectively. In addition, the Activity entry in assay [4] was “tde”; in assay [5] it was 70%.

For the molecule `Cc1n[nH]c2c1C(c1ccc(N(C)C)c(Br)c1)C1=C(COC1=O)N2` (stereo not given), the viability at 5 µM was found to be 55% in assay [1], 59% in assay [2] and 34% in assay [3].

With `COc1cc([C@@H]2c3cc4c(cc3[C@H](O)[C@H]3COC(=O)[C@H]23)OCO4)cc(OC)c1OC` [PODOFILOX], the values for the viability at 5 µM in assay [1], in assay [2] and in assay [3] were 19%, 55% and 18%, respectively. Besides, the Activity entry was “tde” in assay [4] and 70% in assay [5].

For the molecule `CCOc1c(Br)cc(C2C3=C(COC3=O)Nc3[nH]nc(C)c32)cc1OC` (stereo not given), the viability at 5 µM was determined as 52% in assay [1], 49% in assay [2] and 28% in assay [3].

For the molecule `Cc1n[nH]c2c1C(c1ccccc1Br)C1=C(COC1=O)N2` (stereo not given), the viability at 5 µM in assay [1] is 57%; in assay [2], 100%; in assay [3], 90%.

`Cc1n[nH]c2c1C(c1cnn(-c3ccccc3)c1Cl)C1=C(COC1=O)N2` (stereo not given): the figures for the viability at 5 µM in assay [1], in assay [2] and in assay [3] were 58%, 100% and 94%, respectively.

Consider `Cc1n[nH]c2c1C(c1cc(Br)c(O)c(Br)c1)C1=C(COC1=O)N2` (stereo not given), for which the viability at 5 µM in assay [1] was found to be 58%; in assay [2] it was 60%; in assay [3] it was 58%.

Take `Cc1nc2ccccc2nc1C1C2=C(COC2=O)Nc2[nH]nc(C)c21` (stereo not given): the results for the viability at 5 µM in assay [1], in assay [2] and in assay [3] were 72%, 100% and 97%, respectively.

For the molecule `Cc1n[nH]c2c1C(c1ccccc1)C1=C(COC1=O)N2` (stereo not given), the figures for the viability at 5 µM in assay [1], in assay [2] and in assay [3] were 74%, 84% and 87%, respectively.

Turning to `Cc1n[nH]c2c1C(C)C1=C(COC1=O)N2` (stereo not given), the viability at 5 µM in assay [1] was 70%; in assay [2], 97%; in assay [3], 78%.

For the molecule `COc1cc(C2C3=C(COC3=O)Nc3[nH]nc(C)c32)cc(Br)c1OC(C)=O` (stereo not given), the viability at 5 µM in assay [1] is 47%; in assay [2], 46%; in assay [3], 36%.

On to `Cc1n[nH]c2c1C(c1cccnc1)C1=C(COC1=O)N2` (stereo not given), for which the figures for the viability at 5 µM in assay [1], in assay [2] and in assay [3] were 69%, 96% and 88%, respectively.

On to `COc1ccc(C2C3=C(COC3=O)Nc3[nH]nc(C)c32)cc1` (stereo not given), for which the values for the viability at 5 µM in assay [1], in assay [2] and in assay [3] were 73%, 82% and 94%, respectively.

As to `CSc1ccc(C2C3=C(COC3=O)Nc3[nH]nc(C)c32)cc1` (stereo not given), the viability at 5 µM in assay [1] stood at 45%; in assay [2], 95%; in assay [3] it was 87%.

Regarding `Cc1n[nH]c2c1C(c1ccccc1[N+](=O)[O-])C1=C(COC1=O)N2` (stereo not given), the values for the viability at 5 µM in assay [1], in assay [2] and in assay [3] were 71%, 99% and 64%, respectively.

As for `COc1cc([C@@H]2c3cc4c(cc3[C@@H](O[C@@H]3O[C@@H]5CO[C@@H](C)O[C@H]5[C@H](O)[C@H]3O)[C@H]3COC(=O)[C@H]23)OCO4)cc(OC)c1O` [ETOPOSIDE], the values for the viability at 5 µM in assay [1], in assay [2] and in assay [3] were 91%, 76% and 75%, respectively. Besides, in assay [6], the viability at 50 µM amounted to 57%. Also, the Activity entry in assay [7] was “tde”; in assay [8] it was 70%.

Regarding `Cc1n[nH]c2c1C(c1cccc(Br)c1)C1=C(COC1=O)N2` (stereo not given), the viability at 5 µM turned out to be 51% in assay [1], 63% in assay [2] and 68% in assay [3]. In addition, the Activity entry in assay [4] is “tde”; in assay [5], 70%.

`Cc1n[nH]c2c1C(c1ccsc1)C1=C(COC1=O)N2` (stereo not given): the viability at 5 µM in assay [1] was found to be 98%; in assay [2] it was 100%; in assay [3] it was 82%.

Consider `COc1cc([C@H]2C3=C(COC3=O)Nc3cc4c(cc32)OCO4)cc(OC)c1OC`, for which the viability at 5 µM in assay [1] amounted to 54%; in assay [2] it was 52%; in assay [3], 54%.

As to `COc1cc2c(cc1OC)[C@@H](c1cc(OC)c(OC)c(OC)c1)C1=C(COC1=O)N2`, the viability at 5 µM in assay [1] turned out to be 53%; in assay [2] it was 58%; in assay [3] it was 35%.

As for `Cc1n[nH]c2c1C(c1ccncc1)C1=C(COC1=O)N2` (stereo not given), the viability at 5 µM in assay [1] is 94%; in assay [2] it was 100%; in assay [3] it was 92%.
